# According to ChEMBL document CHEMBL4680130, “Substituted 4-phenylthiazoles: Development of potent and selective A, A and dual A/A adenosine receptor antagonists” (Eur J Med Chem, 2020):
# Columns and labels:
# [1] = target: T1, Adenosine receptor A3 (Rattus norvegicus) (UniProt P28647); assay: Displacement of [3H]NECA from rat adenosine receptor A3 expressed in CHO cell membranes at 0.1 uM incubated for 60 mins by radioligand competition assay relative to control; conditions: Cell membrane
# T1 sequence (whole entry): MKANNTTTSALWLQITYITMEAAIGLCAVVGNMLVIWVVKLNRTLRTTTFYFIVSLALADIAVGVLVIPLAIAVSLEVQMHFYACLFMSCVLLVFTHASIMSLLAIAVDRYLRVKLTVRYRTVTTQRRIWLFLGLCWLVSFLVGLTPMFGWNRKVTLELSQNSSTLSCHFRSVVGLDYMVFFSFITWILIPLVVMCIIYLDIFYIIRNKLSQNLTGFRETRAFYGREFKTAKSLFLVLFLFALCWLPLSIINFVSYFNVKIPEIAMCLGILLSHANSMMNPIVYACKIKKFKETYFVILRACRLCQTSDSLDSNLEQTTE
# In short: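 CHO membranes expressing rat A3, [3H]NECA 10 nM. Nonspecific binding defined by 100 µM R-PIA. Preincubated 20 min with adenosine deaminase, then 60 min at rt in 50 mM Tris-HCl pH 7.4 with 2.5% DMSO. GF/B filtration, scintillation counting.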
# Adenosine receptor A2a [2] = target: T2, Adenosine receptor A2a (Homo sapiens, UniProt P29274); assay: Displacement of [3H]MSX2 from human adenosine receptor A2A expressed in HEK293 cell membranes incubated for 30 mins by radioligand competition assay; set-up: species or system Cell membrane
# T2 sequence (P29274 whole entry): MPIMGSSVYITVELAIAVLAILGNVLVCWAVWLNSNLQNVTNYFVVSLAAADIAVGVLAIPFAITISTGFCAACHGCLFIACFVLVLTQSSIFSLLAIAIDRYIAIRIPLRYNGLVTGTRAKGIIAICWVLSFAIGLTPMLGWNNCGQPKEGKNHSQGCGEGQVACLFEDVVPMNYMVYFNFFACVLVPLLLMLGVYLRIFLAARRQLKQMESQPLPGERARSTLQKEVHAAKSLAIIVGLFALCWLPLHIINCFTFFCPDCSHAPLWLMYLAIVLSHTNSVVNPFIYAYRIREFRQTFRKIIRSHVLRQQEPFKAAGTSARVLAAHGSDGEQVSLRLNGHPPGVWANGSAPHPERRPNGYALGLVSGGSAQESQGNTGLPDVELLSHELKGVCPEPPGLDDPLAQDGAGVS
# Adenosine receptor A3 = target: T3, Adenosine receptor A3 (Homo sapiens, UniProt P0DMS8); assay: Displacement of [3H]PSB-11 from human adenosine receptor A3 expressed in CHO cell membranes incubated for 60 mins by radioligand competition assay; set-up: species or system Cell membrane
# T3 sequence (P0DMS8 whole entry): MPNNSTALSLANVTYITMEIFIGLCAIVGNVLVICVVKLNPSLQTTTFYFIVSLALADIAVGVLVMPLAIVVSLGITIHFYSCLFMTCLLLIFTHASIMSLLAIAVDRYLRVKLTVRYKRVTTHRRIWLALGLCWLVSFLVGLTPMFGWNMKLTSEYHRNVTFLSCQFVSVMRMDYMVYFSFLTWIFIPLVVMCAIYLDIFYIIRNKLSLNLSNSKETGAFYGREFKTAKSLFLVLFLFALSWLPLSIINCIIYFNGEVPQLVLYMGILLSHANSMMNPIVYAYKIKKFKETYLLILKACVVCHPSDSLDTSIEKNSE
# Adenosine receptor A2a [3] = target: T2, Adenosine receptor A2a; assay: Displacement of [3H]MSX2 from human adenosine receptor A2A expressed in HEK293 cell membranes at 0.1 uM incubated for 30 mins by radioligand competition assay relative to control; conditions: Cell membrane, in the assay text read “at 1 uM” for “at 0.1 uM”
# In short: (§1)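 A2A binding, [3H]MSX-2 1.0 nM. Membranes: rat brain striatum, or HEK293 cells expressing human A2A. Adenosine deaminase preincubation 20 min, then 30 min at rt in 50 mM Tris-HCl pH 7.4 with 2.5% DMSO. Nonspecific binding defined by 50 µM NECA. GF/B filtration, scintillation counting. Single-concentration percent inhibition, ≥3 experiments in duplicate or triplicate.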
# [4] = target: Adenosine receptor A2a (Rattus norvegicus) (UniProt P30543); assay: Displacement of [3H]MSX2 from adenosine receptor A2A in rat brain striatum membranes at 0.1 uM incubated for 30 mins by radioligand competition assay relative to control; conditions: Cell membrane; in short: as §1
# Adenosine receptor A2a (Rattus norvegicus), sequence (P30543 whole entry): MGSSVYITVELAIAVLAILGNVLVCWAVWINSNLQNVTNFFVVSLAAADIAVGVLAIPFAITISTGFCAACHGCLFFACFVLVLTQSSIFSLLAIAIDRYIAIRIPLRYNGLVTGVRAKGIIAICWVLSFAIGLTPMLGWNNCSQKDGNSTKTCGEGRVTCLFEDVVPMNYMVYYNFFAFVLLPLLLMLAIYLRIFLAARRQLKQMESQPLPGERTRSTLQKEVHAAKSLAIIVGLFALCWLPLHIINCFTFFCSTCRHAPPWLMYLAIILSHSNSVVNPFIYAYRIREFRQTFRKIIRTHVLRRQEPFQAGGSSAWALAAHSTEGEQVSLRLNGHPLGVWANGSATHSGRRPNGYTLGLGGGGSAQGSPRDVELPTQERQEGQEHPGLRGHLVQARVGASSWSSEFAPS
# Adenosine receptor A2b = target: T4, Adenosine receptor A2b (Homo sapiens, UniProt P29275); assay: Displacement of [3H]PSB-603 from human adenosine receptor A2B expressed in CHO cell membranes incubated for 75 mins by radioligand competition assay; set-up: species or system Cell membrane
# T4 sequence (P29275 whole entry): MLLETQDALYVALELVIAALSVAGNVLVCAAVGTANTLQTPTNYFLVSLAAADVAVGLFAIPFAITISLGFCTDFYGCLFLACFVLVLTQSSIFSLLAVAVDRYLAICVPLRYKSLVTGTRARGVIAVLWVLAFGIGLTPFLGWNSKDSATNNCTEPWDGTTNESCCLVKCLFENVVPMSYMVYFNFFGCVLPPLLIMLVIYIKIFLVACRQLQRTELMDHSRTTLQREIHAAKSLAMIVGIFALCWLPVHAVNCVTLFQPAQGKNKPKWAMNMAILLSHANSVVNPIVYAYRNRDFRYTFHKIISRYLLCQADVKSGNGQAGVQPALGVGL
structure (smiles),measurement,setting,value
COc1ccc(C(=O)Nc2nc(-c3ccccc3)c(C(=O)c3ccc(C)cc3)s2)cc1,inhibition,[1],13%
same,Ki,Adenosine receptor A2a [2],> 1 µM
same,Ki,Adenosine receptor A3,> 1 µM
same,inhibition,Adenosine receptor A2a [3],28%
same,inhibition,[4],15%
same,Ki,Adenosine receptor A2b,> 0.1 µM
